From ChEMBL document CHEMBL5724801, “EUbOPEN Chemogenomics Library - Multiplex” (2024)
“And” between values parts separate entries of the source, which are not always exact repeats. Equal entries are not always repeated.

System: Fibroblast
Assay: Multiplex assay against human fibroblast
Type: toxicity, cell-based
Procedure, shortened: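 Tubulin, mitochondrial-mass and membrane-permeability phenotypes are per cents of healthy-nucleus cells. Cells were gated by CellPathfinder machine learning into Hoechst high-intensity objects or normal cells, normal cells into healthy, pyknosed or fragmented nuclei, and pyknosed cells into mitotic or apoptotic. Before that, live cells stained at seeding with Hoechst33342, BioTracker Green Microtubule Cytoskeleton Dye, MitoTracker Red and Annexin V Alexa Fluor 680 were imaged on a CQ1 microscope at 37°C and 5% CO2 after compound addition.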

[1] = 12 h, 1 µM, compound concentration 1 uM
[2] = 12 h, 10 µM, compound concentration 10 uM
[3] = 24 h, 1 µM, compound concentration 1 uM
[4] = 24 h, 10 µM, compound concentration 10 uM
[5] = 48 h, 1 µM, compound concentration 1 uM
[6] = 48 h, 10 µM, compound concentration 10 uM

Structure (SMILES): COc1ccc(-n2c(C)c([N+](=O)[O-])c3ccc(O)cc32)cc1
- Population Apoptotic (%) [1]: 18% and 14.29%
- Population Fragmented Nuclei (%) [1]: 8.91% and 3.57%
- Population Healthy Nuclei (%) [1]: 66.34% and 79.76%
- Population Hoechst High Intensity Objects (%) [1]: 0%
- Population Membrane Permeable-Phenotype (%) [1]: 5.97% and 4.48%
- Population Mitochondria Different-Phenotype (%) [1]: 7.46%
- Population Mitotic Cells (%) [1]: 82% and 85.71%
- Population Normal (%) [1]: 100%
- Population Pyknosed Nuclei (%) [1]: 24.75% and 16.67%
- Population Tubulin-Different-Phenotype (%) [1]: 13.43% and 18.66%
- Total Cell Count [1]: 202 and 168
- Population Apoptotic (%) [2]: 17.65% and 23.08%
- Population Fragmented Nuclei (%) [2]: 6.97% and 4.59%
- Population Healthy Nuclei (%) [2]: 67.66% and 77.52%
- Population Hoechst High Intensity Objects (%) [2]: 0%
- Population Membrane Permeable-Phenotype (%) [2]: 5.15% and 4.73%
- Population Mitochondria Different-Phenotype (%) [2]: 6.62% and 11.24%
- Population Mitotic Cells (%) [2]: 82.35% and 76.92%
- Population Normal (%) [2]: 100%
- Population Pyknosed Nuclei (%) [2]: 25.37% and 17.89%
- Population Tubulin-Different-Phenotype (%) [2]: 14.71% and 28.4%
- Total Cell Count [2]: 201 and 218
- Population Apoptotic (%) [3]: 9.52% and 17.86%
- Population Fragmented Nuclei (%) [3]: 11.01% and 2.84%
- Population Healthy Nuclei (%) [3]: 69.72% and 81.25%
- Population Hoechst High Intensity Objects (%) [3]: 0%
- Population Membrane Permeable-Phenotype (%) [3]: 4.61% and 4.2%
- Population Mitochondria Different-Phenotype (%) [3]: 3.29% and 5.59%
- Population Mitotic Cells (%) [3]: 90.48% and 82.14%
- Population Normal (%) [3]: 100%
- Population Pyknosed Nuclei (%) [3]: 19.27% and 15.91%
- Population Tubulin-Different-Phenotype (%) [3]: 10.53% and 19.58%
- Total Cell Count [3]: 218 and 176
- Population Apoptotic (%) [4]: 15.38% and 16.67%
- Population Fragmented Nuclei (%) [4]: 4.88% and 5%
- Population Healthy Nuclei (%) [4]: 76.1% and 84.09%
- Population Hoechst High Intensity Objects (%) [4]: 0%
- Population Membrane Permeable-Phenotype (%) [4]: 3.85% and 2.7%
- Population Mitochondria Different-Phenotype (%) [4]: 8.33% and 6.49%
- Population Mitotic Cells (%) [4]: 84.62% and 83.33%
- Population Normal (%) [4]: 100%
- Population Pyknosed Nuclei (%) [4]: 19.02% and 10.91%
- Population Tubulin-Different-Phenotype (%) [4]: 15.38% and 20.54%
- Total Cell Count [4]: 205 and 220
- Population Apoptotic (%) [5]: 26.32% and 22.22%
- Population Fragmented Nuclei (%) [5]: 9.8% and 4.74%
- Population Healthy Nuclei (%) [5]: 82.45% and 85.79%
- Population Hoechst High Intensity Objects (%) [5]: 0%
- Population Membrane Permeable-Phenotype (%) [5]: 0% and 1.84%
- Population Mitochondria Different-Phenotype (%) [5]: 9.41% and 2.45%
- Population Mitotic Cells (%) [5]: 73.68% and 77.78%
- Population Normal (%) [5]: 100%
- Population Pyknosed Nuclei (%) [5]: 7.76% and 9.47%
- Total Cell Count [5]: 245 and 190
- Population Apoptotic (%) [6]: 28.57% and 38.89%
- Population Fragmented Nuclei (%) [6]: 7.73% and 4.61%
- Population Healthy Nuclei (%) [6]: 85.51% and 78.8%
- Population Hoechst High Intensity Objects (%) [6]: 0%
- Population Membrane Permeable-Phenotype (%) [6]: 3.39% and 7.02%
- Population Mitochondria Different-Phenotype (%) [6]: 10.17% and 5.85%
- Population Mitotic Cells (%) [6]: 71.43% and 61.11%
- Population Normal (%) [6]: 100%
- Population Pyknosed Nuclei (%) [6]: 6.76% and 16.59%
- Population Tubulin-Different-Phenotype (%) [6]: 10.17% and 28.07%
- Total Cell Count [6]: 207 and 217

Structure (SMILES): CC(C)CC(=O)Nc1cncc(-c2ccc3[nH]nc(-c4nc5c(-c6cccc(F)c6)cncc5[nH]4)c3c2)c1 [LORECIVIVINT]
- Population Fragmented Nuclei (%) [1]: 12.2% and 10.34%
- Population Healthy Nuclei (%) [1]: 60.98% and 74.14%
- Population Hoechst High Intensity Objects (%) [1]: 0%
- Population Membrane Permeable-Phenotype (%) [1]: 6% and 10.08%
- Population Mitochondria Different-Phenotype (%) [1]: 10% and 9.3%
- Population Mitotic Cells (%) [1]: 95.45% and 62.96%
- Population Normal (%) [1]: 100%
- Population Pyknosed Nuclei (%) [1]: 26.83% and 15.52%
- Population Tubulin-Different-Phenotype (%) [1]: 36% and 44.19%
- Total Cell Count [1]: 164 and 174
- Population Apoptotic (%) [2]: 37.84% and 20.2%
- Population Fragmented Nuclei (%) [2]: 10.38% and 7.03%
- Population Healthy Nuclei (%) [2]: 64.01% and 61.34%
- Population Hoechst High Intensity Objects (%) [2]: 0%
- Population Membrane Permeable-Phenotype (%) [2]: 14.59% and 9.38%
- Population Mitochondria Different-Phenotype (%) [2]: 4.86% and 2.08%
- Population Mitotic Cells (%) [2]: 62.16% and 79.8%
- Population Normal (%) [2]: 100%
- Population Pyknosed Nuclei (%) [2]: 25.61% and 31.63%
- Population Tubulin-Different-Phenotype (%) [2]: 37.84% and 36.46%
- Total Cell Count [2]: 289 and 313
- Population Apoptotic (%) [3]: 12.9% and 25%
- Population Fragmented Nuclei (%) [3]: 14.37% and 8.2%
- Population Healthy Nuclei (%) [3]: 67.82% and 80.87%
- Population Hoechst High Intensity Objects (%) [3]: 0%
- Population Membrane Permeable-Phenotype (%) [3]: 6.78% and 12.84%
- Population Mitochondria Different-Phenotype (%) [3]: 5.08% and 2.7%
- Population Mitotic Cells (%) [3]: 87.1% and 75%
- Population Normal (%) [3]: 100%
- Population Pyknosed Nuclei (%) [3]: 17.82% and 10.93%
- Population Tubulin-Different-Phenotype (%) [3]: 34.75% and 50.68%
- Total Cell Count [3]: 174 and 183
- Population Apoptotic (%) [4]: 40% and 21.83%
- Population Fragmented Nuclei (%) [4]: 10% and 5.2%
- Population Healthy Nuclei (%) [4]: 49.38% and 59.65%
- Population Hoechst High Intensity Objects (%) [4]: 0%
- Population Membrane Permeable-Phenotype (%) [4]: 13.29% and 10.37%
- Population Mitochondria Different-Phenotype (%) [4]: 2.53% and 0.41%
- Population Mitotic Cells (%) [4]: 60% and 78.17%
- Population Normal (%) [4]: 100%
- Population Pyknosed Nuclei (%) [4]: 40.62% and 35.15%
- Population Tubulin-Different-Phenotype (%) [4]: 37.97% and 34.02%
- Total Cell Count [4]: 320 and 404
- Population Apoptotic (%) [5]: 16.67% and 32.43%
- Population Fragmented Nuclei (%) [5]: 16.43% and 12.15%
- Population Healthy Nuclei (%) [5]: 60.39% and 67.4%
- Population Hoechst High Intensity Objects (%) [5]: 0%
- Population Membrane Permeable-Phenotype (%) [5]: 8% and 13.93%
- Population Mitochondria Different-Phenotype (%) [5]: 9.6% and 4.92%
- Population Mitotic Cells (%) [5]: 83.33% and 67.57%
- Population Normal (%) [5]: 100%
- Population Pyknosed Nuclei (%) [5]: 23.19% and 20.44%
- Population Tubulin-Different-Phenotype (%) [5]: 32% and 47.54%
- Total Cell Count [5]: 207 and 181
- Population Apoptotic (%) [6]: 46.41% and 43.05%
- Population Fragmented Nuclei (%) [6]: 10.67% and 7.39%
- Population Healthy Nuclei (%) [6]: 33.6% and 33.77%
- Population Hoechst High Intensity Objects (%) [6]: 0%
- Population Membrane Permeable-Phenotype (%) [6]: 8.73% and 10.16%
- Population Mitochondria Different-Phenotype (%) [6]: 5.56% and 1.56%
- Population Mitotic Cells (%) [6]: 53.59% and 56.95%
- Population Normal (%) [6]: 100%
- Population Pyknosed Nuclei (%) [6]: 55.73% and 58.84%
- Population Tubulin-Different-Phenotype (%) [6]: 17.46% and 26.56%
- Total Cell Count [6]: 375 and 379

Structure (SMILES): Cc1noc(C)c1-c1cnc2c(-c3ccc(C(=O)O)cc3)cn([C@@H](C)c3ccccn3)c2c1 [PLX-51107]
- Population Apoptotic (%) [1]: 4.44% and 12.9%
- Population Fragmented Nuclei (%) [1]: 10.26% and 3.93%
- Population Healthy Nuclei (%) [1]: 66.67% and 82.53%
- Population Hoechst High Intensity Objects (%) [1]: 0%
- Population Membrane Permeable-Phenotype (%) [1]: 4.62% and 1.06%
- Population Mitochondria Different-Phenotype (%) [1]: 10% and 6.88%
- Population Mitotic Cells (%) [1]: 95.56% and 87.1%
- Population Normal (%) [1]: 100%
- Population Pyknosed Nuclei (%) [1]: 23.08% and 13.54%
- Population Tubulin-Different-Phenotype (%) [1]: 11.54% and 14.81%
- Total Cell Count [1]: 195 and 229
- Population Apoptotic (%) [2]: 16.13% and 16.67%
- Population Fragmented Nuclei (%) [2]: 6.25% and 5.33%
- Population Healthy Nuclei (%) [2]: 78.85% and 82.38%
- Population Hoechst High Intensity Objects (%) [2]: 0%
- Population Membrane Permeable-Phenotype (%) [2]: 4.27% and 2.99%
- Population Mitochondria Different-Phenotype (%) [2]: 12.8% and 10.95%
- Population Mitotic Cells (%) [2]: 83.87% and 83.33%
- Population Normal (%) [2]: 100%
- Population Pyknosed Nuclei (%) [2]: 14.9% and 12.3%
- Population Tubulin-Different-Phenotype (%) [2]: 14.63% and 21.89%
- Total Cell Count [2]: 208 and 244
- Population Fragmented Nuclei (%) [3]: 8.57% and 3.9%
- Population Healthy Nuclei (%) [3]: 78.1% and 88.31%
- Population Hoechst High Intensity Objects (%) [3]: 0%
- Population Membrane Permeable-Phenotype (%) [3]: 2.44% and 0.98%
- Population Mitochondria Different-Phenotype (%) [3]: 4.88% and 3.43%
- Population Mitotic Cells (%) [3]: 82.14% and 94.44%
- Population Normal (%) [3]: 100%
- Population Pyknosed Nuclei (%) [3]: 13.33% and 7.79%
- Population Tubulin-Different-Phenotype (%) [3]: 7.32% and 10.29%
- Total Cell Count [3]: 210 and 231
- Population Apoptotic (%) [4]: 20% and 14.81%
- Population Fragmented Nuclei (%) [4]: 7.04% and 7.47%
- Population Healthy Nuclei (%) [4]: 85.43% and 81.33%
- Population Hoechst High Intensity Objects (%) [4]: 0%
- Population Membrane Permeable-Phenotype (%) [4]: 3.53% and 2.04%
- Population Mitochondria Different-Phenotype (%) [4]: 11.18% and 6.63%
- Population Mitotic Cells (%) [4]: 80% and 85.19%
- Population Normal (%) [4]: 100%
- Population Pyknosed Nuclei (%) [4]: 7.54% and 11.2%
- Population Tubulin-Different-Phenotype (%) [4]: 12.94% and 15.31%
- Total Cell Count [4]: 199 and 241
- Population Apoptotic (%) [5]: 30%
- Population Fragmented Nuclei (%) [5]: 11.06% and 8.8%
- Population Healthy Nuclei (%) [5]: 84.13% and 87.2%
- Population Hoechst High Intensity Objects (%) [5]: 0%
- Population Membrane Permeable-Phenotype (%) [5]: 0.57% and 3.67%
- Population Mitotic Cells (%) [5]: 70%
- Population Normal (%) [5]: 100%
- Population Pyknosed Nuclei (%) [5]: 4.81% and 4%
- Population Tubulin-Different-Phenotype (%) [5]: 4.57% and 11.93%
- Total Cell Count [5]: 208 and 250
- Population Apoptotic (%) [6]: 28.57% and 50%
- Population Fragmented Nuclei (%) [6]: 7% and 9.25%
- Population Healthy Nuclei (%) [6]: 86% and 83.7%
- Population Hoechst High Intensity Objects (%) [6]: 0%
- Population Membrane Permeable-Phenotype (%) [6]: 3.49% and 1.05%
- Population Mitotic Cells (%) [6]: 71.43% and 50%
- Population Normal (%) [6]: 100%
- Population Pyknosed Nuclei (%) [6]: 7% and 7.05%
- Population Tubulin-Different-Phenotype (%) [6]: 10.47% and 9.47%
- Total Cell Count [6]: 200 and 227
